From article PMC9089800 (RSC Advances, 2018)

Legend:
MCF7 = assay: MTT growth inhibition / cytotoxicity assay, MCF7; assay type: cell-based, human; conditions: Homo sapiens, MCF7, 48 h, read-out: IC50 in μM MCF7, MTT, 48 h, 0–100 μM
MCF7 cells [1] = assay: DNA fragmentation assay; assay type: cell-based, human; conditions: MCF7, 24 h; 30 μM of 9, 20 μM of 10
MCF7 cells [2] = assay: Cell cycle analysis by FACS; assay type: cell-based, human; conditions: MCF7, 24 h; 30 μM of 9, 20 μM of 10
Summary of the method: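 Cells seeded a day before; treated 24 h with test compound or DMSO vehicle (final DMSO <0.02%). Cells trypsinised, pelleted at 4 °C, fixed overnight at 4 °C in chilled 95% ethanol, and PBS-washed. Stained with propidium iodide plus RNase in PBS/2 mM MgCl2 for 20 min at 37 °C, then acquired by flow cytometry. Three repeats; mean sub-G1 population plotted.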

MCF10A = assay: cells; assay type: cell-based; conditions: 48 h
caspase 9 = assay: Western blot for apoptotic pathway; assay type: cell-based, human; conditions: MCF7, 24 h; 30 μM of 9, 20 μM of 10
Summary of the method: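 MCF7 cells exposed 24 h to DMSO vehicle or test compound. Lysed 20 min on ice in Tris pH 7.4/EDTA/NaCl/NaF/orthovanadate/0.5% Triton X-100, then cleared at 16000 × g at 4 °C. Protein quantified by Bradford; samples boiled in Laemmli buffer. SDS-PAGE, PVDF transfer, 3% milk/TBST block. Anti-caspase 9 overnight at 4 °C; HRP secondary; chemiluminescent detection.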

MCF7 cells [3] = assay: Immunostaining; assay type: cell-based, human; conditions: IC50 concentration, 12 hours
Summary of the method: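 Cells grown overnight as a monolayer on coverslips, then exposed to test compound for 12 h. Fixed in 3.7% formaldehyde for 20 min at room temperature in the dark. Permeabilised with 0.5% Tween-20 for 30 min, then blocked with 3% BSA. Stained 1 h with anti-α-tubulin, then 1 h with Alexa Fluor 594 secondary. DNA counterstained with Hoechst; mounted in DABCO/glycerol.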

SMILES	IC50 (MCF7) [µM]	also measured
C=C1[C@@H]2[C@H]3OC(=O)[C@@H](CN4CCCC4)[C@@H]3CCC(=C)[C@@H]2C[C@@H]1O [Compound 19, (3R,3aS,6aR,8S,9aR,9bS)-8-Hydroxy-6,9-dimethylene-3-(pyrrolidin-1-ylmethyl)decahydroazuleno[4,5-b]furan-2(3H)-one]	> 100	
C=C1[C@@H]2[C@H]3OC(=O)[C@@H](CN[C@@H](C)C4CCCCC4)[C@@H]3CCC(=C)[C@@H]2C[C@@H]1O [Compound 12, (3R,3aS,6aR,8S,9aR,9bS)-3-((((S)-1-Cyclohexylethyl)amino)methyl)-8-hydroxy-6,9-dimethylenedecahydroazuleno[4,5-b]furan-2(3H)-one]	> 100	
C=C1[C@@H]2[C@H]3OC(=O)/C(=C/c4ccc(C)cc4)[C@@H]3CCC(=C)[C@@H]2C[C@@H]1OC(C)=O [Compound 23, (3aS,6aR,8S,9aR,9bS)-3-((E)-4-Methylbenzylidene)-6,9-dimethylene-2-oxododecahydroazuleno[4,5-b]furan-8-yl acetate]	> 100	
C=C1[C@@H]2[C@H]3OC(=O)/C(=C/c4ccccc4C)[C@@H]3CCC(=C)[C@@H]2C[C@@H]1OC(C)=O [Compound 29, (3aS,6aR,8S,9aR,9bS)-3-((E)-2-Methylbenzylidene)-6,9-dimethylene-2-oxododecahydroazuleno[4,5-b]furan-8-yl acetate]	74	
C=C1[C@@H]2[C@H]3OC(=O)/C(=C/c4ccc(NC(C)=O)c(C(F)(F)F)c4)[C@@H]3CCC(=C)[C@@H]2C[C@@H]1OC(C)=O [Compound 28, (3aS,6aR,8S,9aR,9bS)-3-((E)-4-Acetamido-3-(trifluoromethyl)benzylidene)-6,9-dimethylene-2-oxododecahydroazuleno[4,5-b] furan-8-yl acetate]	> 100	
C=C1[C@@H]2[C@H]3OC(=O)[C@@H](CN[C@H](C)c4cccc5ccccc45)[C@@H]3CCC(=C)[C@@H]2C[C@@H]1O [Compound 10, (3R,3aS,6aR,8S,9aR,9bS)-8-Hydroxy-6,9-dimethylene-3-((((R)-1-(naphthalen-1-yl)ethyl)amino)methyl)decahydroazuleno[4,5-b] furan-2(3H)-one]		fragmentation of genomic DNA (ladder on agarose gel) (MCF7 cells [1]): substantial fragmented DNA ladder; apoptotic (sub-G1) population (MCF7 cells [2]): significantly increased the apoptotic populations; IC50 (MCF10A; Homo sapiens, MCF-10A, read-out: IC50 in μM MCF10A): > 100 µM; cytotoxic effect on normal breast epithelial MCF10A cells (in words) (MCF10A; MTT): minimal cytotoxic effect; apoptotic pathway (caspase 9 immunoblot) (caspase 9): cleavage of caspase 9; DNA fragmentation by Hoechst staining, tubulin morphology (MCF7 cells [3]): fragmented DNA
C=C1[C@@H]2[C@H]3OC(=O)/C(=C/c4ccc(Cl)cc4[N+](=O)[O-])[C@@H]3CCC(=C)[C@@H]2C[C@@H]1OC(C)=O [Compound 33, (3aS,6aR,8S,9aR,9bS)-3-((E)-4-Chloro-2-nitrobenzylidene)-6,9-dimethylene-2-oxododecahydroazuleno[4,5-b]furan-8-yl acetate]	> 100	
C=C1[C@@H]2[C@H]3OC(=O)[C@@H](CN[C@H](C)c4ccccc4)[C@@H]3CCC(=C)[C@@H]2C[C@@H]1O [Compound 6, (3R,3aS,6aR,8S,9aR,9bS)-8-Hydroxy-6,9-dimethylene-3-((((R)-1-phenylethyl)amino)methyl)decahydroazuleno[4,5-b]furan-2(3H)-one]	> 100	
C=C1[C@@H]2[C@H]3OC(=O)[C@@H](CN[C@@H](C)c4cccc5ccccc45)[C@@H]3CCC(=C)[C@@H]2C[C@@H]1O [Compound 8, (3R,3aS,6aR,8S,9aR,9bS)-8-Hydroxy-6,9-dimethylene-3-((((S)-1-(naphthalene-1-yl)ethyl)amino)methyl)decahydroazuleno[4,5-b] furan-2(3H)-one]	75.8 ± 3	
C=C1[C@@H]2[C@H]3OC(=O)/C(=C/c4ccc(C)cc4[N+](=O)[O-])[C@@H]3CCC(=C)[C@@H]2C[C@@H]1OC(C)=O [Compound 34, (3aS,6aR,8S,9aR,9bS)-3-((E)-4-Methyl-2-nitrobenzylidene)-6,9-dimethylene-2-oxododecahydroazuleno[4,5-b]furan-8-yl acetate]	> 100	
C=C1[C@@H]2[C@H]3OC(=O)[C@@H](COC)[C@@H]3CCC(=C)[C@@H]2C[C@@H]1O [Compound 22, (3R,3aS,6aR,8S,9aR,9bS)-8-Hydroxy-3-(methoxymethyl)-6,9-dimethylenedecahydroazuleno[4,5-b]furan-2(3H)-one]	> 100	
C=C1[C@@H]2[C@H]3OC(=O)[C@@H](CN[C@@H](C)c4cccc5ccccc45)[C@@H]3CCC(=C)[C@@H]2C[C@@H]1OC(C)=O [Compound 7, (3R,3aS,6aR,8S,9aR,9bS)-6,9-Dimethylene-3-((((S)-1-(naphthalen-1-yl)ethyl)amino)methyl)-2-oxododecahydroazuleno[4,5-b]furan-8-yl acetate]	> 100	
C=C1[C@@H]2[C@H]3OC(=O)[C@@H](CN[C@H](C)C4CCCCC4)[C@@H]3CCC(=C)[C@@H]2C[C@@H]1O [Compound 11, (3R,3aS,6aR,8S,9aR,9bS)-3-((((R)-1-Cyclohexylethyl)amino)methyl)-8-hydroxy-6,9-dimethylenedecahydroazuleno[4,5-b]furan-2(3H)-one]	> 100	
C=C1[C@@H]2[C@H]3OC(=O)/C(=C/c4c(OC)cccc4[N+](=O)[O-])[C@@H]3CCC(=C)[C@@H]2C[C@@H]1OC(C)=O [Compound 26, (3aS,6aR,8S,9aR,9bS)-3-((E)-2-Methoxy-6-nitrobenzylidene)-6,9-dimethylene-2-oxododecahydroazuleno[4,5-b]furan-8-yl acetate]	> 100	
C=C1[C@@H]2[C@H]3OC(=O)/C(=C/c4ccc(C)c([N+](=O)[O-])c4)[C@@H]3CCC(=C)[C@@H]2C[C@@H]1OC(C)=O [Compound 27, (3aS,6aR,8S,9aR,9bS)-3-((E)-4-Methyl-3-nitrobenzylidene)-6,9-dimethylene-2-oxododecahydroazuleno[4,5-b]furan-8-yl acetate]	> 100	
C=C1[C@@H]2[C@H]3OC(=O)/C(=C/c4ccccc4[N+](=O)[O-])[C@@H]3CCC(=C)[C@@H]2C[C@@H]1OC(C)=O [Compound 32, (3aS,6aR,8S,9aR,9bS)-6,9-Dimethylene-3-((E)-2-nitrobenzylidene)-2-oxododecahydroazuleno[4,5-b]furan-8-yl acetate]	36.5	
C=C1[C@@H]2[C@H]3OC(=O)[C@@H](CN4CCOCC4)[C@@H]3CCC(=C)[C@@H]2C[C@@H]1O [Compound 18, (3R,3aS,6aR,8S,9aR,9bS)-8-Hydroxy-6,9-dimethylene-3-(morpholinomethyl)decahydroazuleno[4,5-b]furan-2(3H)-one]	> 100	
C=C1[C@@H]2[C@H]3OC(=O)[C@@H](CN4CCOCC4)[C@@H]3CCC(=C)[C@@H]2C[C@@H]1OC(C)=O [Compound 17, (3R,3aS,6aR,8S,9aR,9bS)-6,9-Dimethylene-3-(morpholinomethyl)-2-oxododecahydroazuleno[4,5-b]furan-8-yl acetate]	> 100	
C=C1[C@@H]2[C@H]3OC(=O)/C(=C/c4ccc(C(=O)OC)cc4)[C@@H]3CCC(=C)[C@@H]2C[C@@H]1OC(C)=O [Compound 30, Methyl-4-((E)-((3aS,6aR,8S,9aR,9bS)-8-acetoxy-6,9-dimethylene-2-oxodecahydroazuleno[4,5-b]furan-3(2H)-ylidene)methyl)benzoate]	> 100	
C=C1[C@@H]2[C@H]3OC(=O)/C(=C/c4cccc(C(F)(F)F)c4)[C@@H]3CCC(=C)[C@@H]2C[C@@H]1OC(C)=O [Compound 24, (3aS,6aR,8S,9aR,9bS)-6,9-Dimethylene-2-oxo-3-((E)-3-(trifluoro-methyl)benzylidene)dodecahydroazuleno[4,5-b]furan-8-yl acetate]	> 100	
C=C1[C@@H]2[C@H]3OC(=O)[C@@H](CN4CCCCC4)[C@@H]3CCC(=C)[C@@H]2C[C@@H]1O [Compound 20, (3R,3aS,6aR,8S,9aR,9bS)-8-Hydroxy-6,9-dimethylene-3-(piperidin-1-ylmethyl)decahydroazuleno[4,5-b]furan-2(3H)-one]	> 100	
C=C1[C@@H]2[C@H]3OC(=O)[C@@H](CN[C@@H](C)c4ccccc4)[C@@H]3CCC(=C)[C@@H]2C[C@@H]1O [Compound 4, (3R,3aS,6aR,8S,9aR,9bS)-8-Hydroxy-6,9-dimethylene-3-((((S)-1-phenylethyl)amino)methyl)decahydroazuleno[4,5-b]furan-2(3H)-one]	> 100	
C=C1[C@@H]2[C@H]3OC(=O)/C(=C/c4ccc(Cl)cc4)[C@@H]3CCC(=C)[C@@H]2C[C@@H]1OC(C)=O [Compound 25, (3aS,6aR,8S,9aR,9bS)-3-((E)-4-Chlorobenzylidene)-6,9-dimethylene-2-oxododecahydroazuleno[4,5-b]furan-8-yl acetate]	> 100	
